The source made the active and inactive calls. No cut-off for these calls is given here.
Tests used:
Salmonella typhimurium [1] = assay: Antimutagenic activity in Salmonella Typhimurium TA1535 carrying pSK1002 containing umuC'-lacZ fused gene assessed as suppression of MeIQ-induced SOS response to alteration in DNA synthesis at 0.3 mM measured by beta-galactosidase activity by Umu test; assay type: functional, Salmonella enterica subsp. enterica serovar Typhimurium
How it was run: (§1)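 S. typhimurium TA1535/pSK1002 (umuC′-′lacZ fusion on the plasmid). The overnight culture was diluted 50-fold in fresh TGA medium and grown at 37 °C to A600 0.25-0.30. SOS induction was read as β-galactosidase activity in Miller units. The S9 mix used rat liver S9 (phenobarbital/5,6-benzoflavone-pretreated males) with G-6-P, NADH and NADPH cofactors.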

Salmonella typhimurium [2] = assay: Inhibition of activated MeIQ-induced SOS response to alteration in DNA synthesis in Salmonella Typhimurium TA1535 carrying pSK1002 containing umuC'-lacZ fused gene at 0.6 mM; assay type: functional, Salmonella enterica subsp. enterica serovar Typhimurium; parameters: scale not given: the % may be the effect or the level left; how it was run: as §1
Salmonella typhimurium [3] = assay: Antimutagenic activity in Salmonella Typhimurium TA1535 carrying pSK1002 containing umuC'-lacZ fused gene assessed as suppression of activated MeIQ-induced SOS response to alteration in DNA synthesis at 0.3 mM measured by beta-galactosidase activity by Umu test; assay type: functional, Salmonella enterica subsp. enterica serovar Typhimurium; how it was run: as §1
Salmonella typhimurium [4] = assay: Antimutagenic activity in Salmonella Typhimurium TA1535 carrying pSK1002 containing umuC'-lacZ fused gene assessed as suppression of 0.1 j/M2 UV light-induced SOS response to alteration in DNA synthesis at 0.1 mM measured by beta-galactosidase activity by Umu test; assay type: functional, Salmonella enterica subsp. enterica serovar Typhimurium; how it was run: as §1
Salmonella typhimurium [5] = assay: Antimutagenic activity in Salmonella Typhimurium TA1535 carrying pSK1002 containing umuC'-lacZ fused gene assessed as suppression of furyfuramide-induced SOS response to alteration in DNA synthesis at 0.6 mM measured by beta-galactosidase activity by Umu test; assay type: functional, Salmonella enterica subsp. enterica serovar Typhimurium; how it was run: as §1
Salmonella typhimurium [6] = assay: Antimutagenic activity in Salmonella Typhimurium TA1535 carrying pSK1002 containing umuC'-lacZ fused gene assessed as suppression of MeIQ-induced SOS response to alteration in DNA synthesis at 0.05 mM measured by beta-galactosidase activity by Umu test; assay type: functional, Salmonella enterica subsp. enterica serovar Typhimurium; how it was run: as §1
Salmonella typhimurium [7] = assay: Antimutagenic activity in Salmonella Typhimurium TA1535 carrying pSK1002 containing umuC'-lacZ fused gene assessed as suppression of activated Trp-P-1-induced SOS response to alteration in DNA synthesis at 0.1 mM measured by beta-galactosidase activity by Umu test; assay type: functional, Salmonella enterica subsp. enterica serovar Typhimurium; how it was run: as §1
Salmonella typhimurium [8] = assay: Inhibition of activated Trp-P-1-induced SOS response to alteration in DNA synthesis in Salmonella Typhimurium TA1535 carrying pSK1002 containing umuC'-lacZ fused gene; assay type: functional, Salmonella enterica subsp. enterica serovar Typhimurium; settings: Salmonella enterica, read-out: ID50 (the source's name); how it was run: as §1
Salmonella typhimurium [9] = assay: Antimutagenic activity in Salmonella Typhimurium TA1535 carrying pSK1002 containing umuC'-lacZ fused gene assessed as suppression of activated Trp-P-1-induced SOS response to alteration in DNA synthesis at 0.05 mM measured by beta-galactosidase activity by Umu test; assay type: functional, Salmonella enterica subsp. enterica serovar Typhimurium; how it was run: as §1
Salmonella typhimurium [10] = assay: Antimutagenic activity in Salmonella Typhimurium TA1535 carrying pSK1002 containing umuC'-lacZ fused gene assessed as suppression of MeIQ-induced SOS response to alteration in DNA synthesis measured by beta-galactosidase activity by Umu test; assay type: functional, organism-based; settings: Salmonella enterica subsp. enterica serovar Typhimurium; how it was run: as §1
Salmonella typhimurium [11] = assay: Antimutagenic activity in Salmonella Typhimurium TA1535 carrying pSK1002 containing umuC'-lacZ fused gene assessed as suppression of furyfuramide-induced SOS response to alteration in DNA synthesis at 0.3 mM measured by beta-galactosidase activity by Umu test; assay type: functional, Salmonella enterica subsp. enterica serovar Typhimurium; how it was run: as §1
Salmonella typhimurium [12] = assay: Inhibition of MeIQ-induced SOS response to alteration in DNA synthesis in Salmonella Typhimurium TA1535 carrying pSK1002 containing umuC'-lacZ fused gene at 0.6 mM; assay type: functional, Salmonella enterica subsp. enterica serovar Typhimurium; parameters: scale not given: the % may be the effect or the level left; how it was run: as §1
Salmonella typhimurium [13] = assay: Antimutagenic activity in Salmonella Typhimurium TA1535 carrying pSK1002 containing umuC'-lacZ fused gene assessed as suppression of 0.1 j/M2 UV light-induced SOS response to alteration in DNA synthesis at 0.3 mM measured by beta-galactosidase activity by Umu test; assay type: functional, Salmonella enterica subsp. enterica serovar Typhimurium; how it was run: as §1
Salmonella typhimurium [14] = assay: Antimutagenic activity in Salmonella Typhimurium TA1535 carrying pSK1002 containing umuC'-lacZ fused gene assessed as suppression of Trp-P-1-induced SOS response to alteration in DNA synthesis measured by beta-galactosidase activity by Umu test; assay type: functional, organism-based; settings: Salmonella enterica subsp. enterica serovar Typhimurium; how it was run: as §1
Salmonella typhimurium [15] = assay: Antimutagenic activity in Salmonella Typhimurium TA1535 carrying pSK1002 containing umuC'-lacZ fused gene assessed as suppression of furyfuramide-induced SOS response to alteration in DNA synthesis measured by beta-galactosidase activity by Umu test; assay type: functional, organism-based; settings: Salmonella enterica subsp. enterica serovar Typhimurium; how it was run: as §1
Salmonella typhimurium [16] = assay: Inhibition of MeIQ-induced SOS response to alteration in DNA synthesis in Salmonella Typhimurium TA1535 carrying pSK1002 containing umuC'-lacZ fused gene; assay type: functional, Salmonella enterica subsp. enterica serovar Typhimurium; settings: Salmonella enterica, read-out: ID50 (the source's name); how it was run: as §1
Salmonella typhimurium [17] = assay: Antimutagenic activity in Salmonella Typhimurium TA1535 carrying pSK1002 containing umuC'-lacZ fused gene assessed as suppression of Trp-P-1-induced SOS response to alteration in DNA synthesis at 0.6 mM measured by beta-galactosidase activity by Umu test; assay type: functional, Salmonella enterica subsp. enterica serovar Typhimurium; how it was run: as §1
Salmonella typhimurium [18] = assay: Antimutagenic activity in Salmonella Typhimurium TA1535 carrying pSK1002 containing umuC'-lacZ fused gene assessed as suppression of Trp-P-1-induced SOS response to alteration in DNA synthesis at 0.3 mM measured by beta-galactosidase activity by Umu test; assay type: functional, Salmonella enterica subsp. enterica serovar Typhimurium; how it was run: as §1

IC50 (Salmonella typhimurium [8]): 340 µM | IC50 (Salmonella typhimurium [16]): 40 µM
Structure (SMILES): COc1cc(-c2cc(=O)c3c(OC)c(OC)c(OC)c(OC)c3o2)ccc1O
Activity (Salmonella typhimurium [1]): 195.3 Miller_unit | Activity (Salmonella typhimurium [2]): 58.2% | Activity (Salmonella typhimurium [3]): 243.5 Miller_unit | Activity (Salmonella typhimurium [4]): 551.9 Miller_unit | Activity (Salmonella typhimurium [5]): 443.7 Miller_unit | Activity (Salmonella typhimurium [6]): 267.7 Miller_unit | Activity (Salmonella typhimurium [7]): 233.2 Miller_unit | Activity (Salmonella typhimurium [9]): 283.7 Miller_unit | Activity (Salmonella typhimurium [10]): Active | Activity (Salmonella typhimurium [11]): 489.9 Miller_unit | Activity (Salmonella typhimurium [12]): 80.9% | Activity (Salmonella typhimurium [13]): 563.5 Miller_unit | Activity (Salmonella typhimurium [14]): Active | Activity (Salmonella typhimurium [15]): Active | Activity (Salmonella typhimurium [17]): 168.9 Miller_unit | Activity (Salmonella typhimurium [18]): 219.1 Miller_unit

— ChEMBL document CHEMBL1148948, “Biotransformation of nobiletin by Aspergillus niger and the antimutagenic activity of a metabolite, 4'-hydroxy-5,6,7,8,3'-pentamethoxyflavone” (2004)
